Source: ChEMBL document CHEMBL4513216, “Probing the Open Global Health Chemical Diversity Library for Multistage-Active Starting Points for Next-Generation Antimalarials” (ACS Infect Dis, 2020)

Experiment: Toxicity liver stage against HepG2, at 10uM
Assay type: cell-based
Set-up: test concentration 10 uM, cell line HepG2-A16-CD81EGFP
Conditions: human, HepG2-A16-CD81EGFP cells; read-out: INHIBITION
Outline: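 Uninfected HepG2-A16-CD81EGFP cells, 3 × 10^3 per well, 1536-well, plated on prespotted compound at 10 μM final, parasite-free screening media added to match infected plates; puromycin 10 μM positive, DMSO 0.5% negative; run in parallel with 48 h PbLuc assay at 37 °C, 5% CO2; viability by CellTiter-Glo luminescence, normalized to controls.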

Q: For `CC(C)N1CC[C@H](c2nnc(Cc3c[nH]c4ccccc34)o2)C1`, which cytotoxicity at 10 µM is on record?
A: -9.04%

Q: Which cytotoxicity at 10 µM does the source give for `O[C@@H]1C[C@@H](c2nc(-c3ccc(OC(F)(F)F)cc3)no2)N(CC2CC2)C1` here?
A: 1.32%

Q: For `CC(=O)N1CC[C@H]2CC(=O)N(C3CCCCC3)CC[C@H]2C1`, which cytotoxicity at 10 µM is on record?
A: 0.325%

Q: With `CN1C(=O)CO[C@H]2CN(C(=O)Nc3ccc(F)cc3)C[C@H]21` as the compound, how does the cytotoxicity at 10 µM read?
A: -2.22%

Q: For `CCN(c1ccsc1C(=O)N1CCSCC1)S(=O)(=O)c1ccccc1`, which cytotoxicity at 10 µM is on record?
A: 8.24%

Q: With `O=C(Cc1c(F)cccc1Cl)Nc1cc(N2CCCC2)ncn1` as the compound, how does the cytotoxicity at 10 µM read?
A: -2.85%

Q: For `CN(C)C(=O)N1C[C@@H](C(=O)NCc2ccco2)C[C@H]2OCC[C@H]21`, which cytotoxicity at 10 µM is on record?
A: 2.57%

Q: For `CC(=O)N1[C@H](Cn2cncn2)C[C@@H]2CN(C(=O)NC3CC3)CC[C@@H]21`, which cytotoxicity at 10 µM is on record?
A: -5.16%

Q: Which cytotoxicity at 10 µM does the source give for `CN1CCN(Cc2cn3c(n2)CN(C(=O)N2CCCC2)CC3)CC1` here?
A: 3.23%

Q: For `NC(=O)N1CC[C@@H]2O[C@H](COCC(=O)N3CCCC3)CC[C@@H]21`, which cytotoxicity at 10 µM is on record?
A: -1.49%

Q: For `O=C(c1ccn(COc2ccc(F)cc2)n1)N1CCCC1`, which cytotoxicity at 10 µM is on record?
A: 6.25%

Q: Which cytotoxicity at 10 µM does the source give for `CN(C)C(=O)c1ccn(COc2ccccc2Cl)n1` here?
A: 6.91%

Q: Which cytotoxicity at 10 µM does the source give for `CN(CC(=O)Nc1cc(C(F)(F)F)c[nH]c1=O)Cc1ccccc1` here?
A: 12%

Q: For `CC(C)(C)OC(=O)N(CCNS(=O)(=O)N1CCOCC1)C1CC1`, which cytotoxicity at 10 µM is on record?
A: -4.43%

Q: For `CCOc1cccc(COC(=O)c2cc(C)on2)n1`, which cytotoxicity at 10 µM is on record?
A: -5.08%

Q: With `CC(C)OCCCNC(=O)CN1CCN(c2nccs2)C(C)C1` (stereo not given) as the compound, how does the cytotoxicity at 10 µM read?
A: 1.4%

Q: For `Cc1occc1C(=O)N1CCCN(Cc2ncc(Cl)n2C)CC1`, which cytotoxicity at 10 µM is on record?
A: -1.25%

Q: For `CC(C)c1cc(C(=O)N2CCc3ccccc3C2C(=O)O)nn1C` (stereo not given), which cytotoxicity at 10 µM is on record?
A: -2.53%

Q: For `Cc1nn(-c2ccccc2)c(C)c1CNC(=O)NC1CC(=O)N(C)C1` (stereo not given), which cytotoxicity at 10 µM is on record?
A: -2.17%

Q: Which cytotoxicity at 10 µM does the source give for `CN1CCN(C2CCN(Cc3ccc(Cl)s3)CC2)C1=O` here?
A: 11.2%

Q: Which cytotoxicity at 10 µM does the source give for `CS(=O)(=O)NCC1CCCCN1Cc1ccccc1C#N` (stereo not given) here?
A: -11.5%

Q: Which cytotoxicity at 10 µM does the source give for `Cc1ccc(C(=O)N(Cc2ccccc2F)C2CC2)c(=O)[nH]1` here?
A: 0.846%

Q: Which cytotoxicity at 10 µM does the source give for `Cc1nc(CNC2CCc3ncnn3C2)oc1C` (stereo not given) here?
A: -3.86%

Q: With `CC(SCC(=O)NC(N)=O)c1ccc(Cl)cc1` (stereo not given) as the compound, how does the cytotoxicity at 10 µM read?
A: 4.86%

Q: Which cytotoxicity at 10 µM does the source give for `COC(=O)c1ccc(F)c(Cn2nc(C)cc2C)c1` here?
A: 4.11%

Q: For `COc1ncnc(N)c1CNCC(C)Oc1ccccc1Cl` (stereo not given), which cytotoxicity at 10 µM is on record?
A: 0.732%

Q: For `CN(Cc1ccncc1)C(=O)c1ccc2c(c1O)OC(C)(C)C2`, which cytotoxicity at 10 µM is on record?
A: 1.95%

Q: For `N#CCCN(Cc1ccccn1)C(=O)Nc1cccc(F)c1`, which cytotoxicity at 10 µM is on record?
A: 3.43%

Q: For `Nc1nccnc1C(=O)N(Cc1ccccc1O)CC1CCCO1` (stereo not given), which cytotoxicity at 10 µM is on record?
A: -4.45%

Q: With `Cc1nnc(CN(C)C(=O)C(CC(C)C)N2CCCCC2=O)n1C` (stereo not given) as the compound, how does the cytotoxicity at 10 µM read?
A: -1.88%

Q: With `Cc1cc(-c2noc(C3CCS(=O)(=O)C3)n2)ccc1F` (stereo not given) as the compound, how does the cytotoxicity at 10 µM read?
A: 8.22%

Q: For `Cc1noc(C)c1Cn1cc(I)cc(C)c1=O`, which cytotoxicity at 10 µM is on record?
A: 4.92%

Q: With `Cc1ccc(N(C)CC(O)COCc2ccccc2F)c(C)c1` (stereo not given) as the compound, how does the cytotoxicity at 10 µM read?
A: 18%

Q: Which cytotoxicity at 10 µM does the source give for `COc1ccc(S(=O)(=O)Cc2noc(CC(C)C)n2)cc1` here?
A: 5.52%

Q: Which cytotoxicity at 10 µM does the source give for `c1csc(N2CCCN(c3nccn4cnnc34)CC2)n1` here?
A: -5.05%

Q: Which cytotoxicity at 10 µM does the source give for `CN(CCc1ccncc1)c1cnn(C)c(=O)c1Br` here?
A: -5.44%

Q: With `CCN(Cc1ccc(Cl)s1)S(=O)(=O)CC` as the compound, how does the cytotoxicity at 10 µM read?
A: -1.11%

Q: With `CC(C)C(C)NC(=O)Nc1ccccc1CN1CCOCC1` (stereo not given) as the compound, how does the cytotoxicity at 10 µM read?
A: 0.795%

Q: For `CN(C)C(=O)N1CCN(Cc2nnc(C(C)(C)C)o2)CC1`, which cytotoxicity at 10 µM is on record?
A: 0.278%

Q: Which cytotoxicity at 10 µM does the source give for `CC(=O)Cc1c(C)nn(-c2cncc(C(N)=O)c2)c1C` here?
A: -17.5%

Q: For `c1ccc2c(c1)ccn2CCCNC1CCOC2(CCOCC2)C1` (stereo not given), which cytotoxicity at 10 µM is on record?
A: -7.04%

Q: For `Cn1cc(-c2cc(C(=O)N3CCOCC3)c3ccc(F)cc3n2)cn1`, which cytotoxicity at 10 µM is on record?
A: 1.5%

Q: Which cytotoxicity at 10 µM does the source give for `Cc1cccc(Cn2nc(C3CCNCC3)n(-c3ccccc3)c2=O)c1` here?
A: -4.68%

Q: For `CCN1CCC(CC(=O)NCC(O)c2cccc(OC)c2)CC1` (stereo not given), which cytotoxicity at 10 µM is on record?
A: -6.87%

Q: For `Cc1cccc(C)c1OC1CN(C(=O)C2CCN(C(=O)N(C)C)CC2)C1`, which cytotoxicity at 10 µM is on record?
A: 2.69%

Q: With `O=C(C1CCC1)N1CCN(Cc2ccccc2F)[C@H]2CS(=O)(=O)C[C@H]21` as the compound, how does the cytotoxicity at 10 µM read?
A: 0.15%

Q: With `O=C(Cc1c[nH]c(=O)[nH]c1=O)N1CCCCC1CCc1ccccc1` (stereo not given) as the compound, how does the cytotoxicity at 10 µM read?
A: -9.05%

Q: For `COCCn1cncc1-c1nc2c([nH]1)CC(C)(C)CNC2=O`, which cytotoxicity at 10 µM is on record?
A: 8.42%

Q: With `Nc1nc(Sc2cccs2)cc(N2CC[C@H](CO)[C@H](O)C2)n1` as the compound, how does the cytotoxicity at 10 µM read?
A: 2.68%

Q: With `Cc1ccsc1[C@@H]1CCN(C(=O)CCc2nc3ccccc3[nH]2)C[C@H]1O` as the compound, how does the cytotoxicity at 10 µM read?
A: -1.67%

Q: Which cytotoxicity at 10 µM does the source give for `CC(C)OCCCNC(=O)CS(=O)(=O)Cc1ccc(C(C)(C)C)cc1` here?
A: 4.92%

Q: Which cytotoxicity at 10 µM does the source give for `CC(NC(=O)NCc1cccs1)c1ccc2c(c1)CCC(=O)N2` (stereo not given) here?
A: 5.41%

Q: Which cytotoxicity at 10 µM does the source give for `CCc1nc(C)c(C(=O)NCCNC(=O)Cc2cccc(F)c2)s1` here?
A: 1.98%

Q: For `CC1COCCN1C(=O)Nc1cnc2c(cnn2C(C)C)c1` (stereo not given), which cytotoxicity at 10 µM is on record?
A: -2.21%

Q: Which cytotoxicity at 10 µM does the source give for `Cc1ccc(S(=O)(=O)N2CSCC2C(=O)NCC(F)(F)F)cc1C` (stereo not given) here?
A: -0.855%

Q: For `CN(C)c1ncccc1CNS(=O)(=O)c1cc(F)ccc1F`, which cytotoxicity at 10 µM is on record?
A: 5.67%

Q: For `CCn1cc(NC(=O)NCCc2ccc3c(c2)OCCO3)cn1`, which cytotoxicity at 10 µM is on record?
A: -7.72%

Q: With `CCc1ccsc1C(=O)N1CCN(CC(C)O)CC1` (stereo not given) as the compound, how does the cytotoxicity at 10 µM read?
A: -33.1%

Q: For `CC(c1cccc(S(N)(=O)=O)c1)N(C)CCOC(C)(C)C` (stereo not given), which cytotoxicity at 10 µM is on record?
A: -32.8%

Q: Which cytotoxicity at 10 µM does the source give for `NC(=O)CN1CCC(NC(=O)COc2ccc(Cl)c(Cl)c2)CC1` here?
A: -8.7%

Q: Which cytotoxicity at 10 µM does the source give for `CC(=O)N(Cc1noc(C)n1)C1CCN(Cc2c(C)noc2C)C1` (stereo not given) here?
A: -9.55%

Q: For `Cc1cnn(C2CCCN(C(=O)CCCOc3ccccc3F)C2)c1` (stereo not given), which cytotoxicity at 10 µM is on record?
A: -7.52%

Q: Which cytotoxicity at 10 µM does the source give for `Cc1cnn(C2CCCN(C(=O)c3cn(-c4ccccc4)nn3)C2)c1` (stereo not given) here?
A: -22.1%

Q: Which cytotoxicity at 10 µM does the source give for `CCc1nnc(CN2CCC(N3CCN(CC)C3=O)CC2)o1` here?
A: 1.52%

Q: For `CCOc1ccc(CC(CNC(=O)c2ccco2)C(N)=O)cc1` (stereo not given), which cytotoxicity at 10 µM is on record?
A: 8.26%

Q: For `COc1ccc(Br)c(C(=O)N2CCCC(c3nc(C)no3)C2)c1` (stereo not given), which cytotoxicity at 10 µM is on record?
A: 7.08%

Q: For `Cc1noc(C2CCCN(C(=O)c3cncc(Br)c3)C2)n1` (stereo not given), which cytotoxicity at 10 µM is on record?
A: -1.82%

Q: Which cytotoxicity at 10 µM does the source give for `CCC1CCCN(CC(=O)Nc2oc(C)c3c(C)n[nH]c(=O)c23)C1` (stereo not given) here?
A: -3.66%

Q: Which cytotoxicity at 10 µM does the source give for `O=C1CC2(CCNCC2)C(=O)N1c1cccc(F)c1` here?
A: 1.7%

Q: For `Cc1nnn2c1COCC(CNCc1nccs1)C2` (stereo not given), which cytotoxicity at 10 µM is on record?
A: -109%

Q: With `CNC(=O)CN1CC[C@H]2CN(C(=O)c3ccccc3C)C[C@H]2C1` as the compound, how does the cytotoxicity at 10 µM read?
A: 0.793%

Q: Which cytotoxicity at 10 µM does the source give for `O=C1[C@H]2CN(Cc3ccccc3)C[C@H]2CN1c1cncnc1` here?
A: -4.53%

Q: With `c1coc(CN2CCC3(CC2)COC(COCC2CC2)C3)c1` (stereo not given) as the compound, how does the cytotoxicity at 10 µM read?
A: -4.37%

Q: Which cytotoxicity at 10 µM does the source give for `O=C(c1cnoc1)N1CCC[C@]2(C[C@@H](Oc3ccccn3)CO2)C1` here?
A: -5.96%

Q: With `CC(C)C[C@H](N)C(=O)N1CC2(CCNCC2)c2cc(Cl)ccc21` as the compound, how does the cytotoxicity at 10 µM read?
A: -8.34%

Q: Which cytotoxicity at 10 µM does the source give for `Cc1cccc(CN2C[C@H]3CCC[C@@]3(COCc3csc(C)n3)C2)n1` here?
A: 14.3%

Q: Which cytotoxicity at 10 µM does the source give for `O=C1C[C@H]2[C@@H](CCN2Cc2ccccn2)N1Cc1cccnc1` here?
A: 4.88%

Q: Which cytotoxicity at 10 µM does the source give for `NC1CCC(n2cc(C(=O)NC3COc4ccccc43)nn2)CC1` (stereo not given) here?
A: -4.8%

Q: For `CN(C)C(=O)N1C[C@H]2CC[C@@H](C1)N(C/C=C/c1ccc(F)cc1)C2`, which cytotoxicity at 10 µM is on record?
A: -0.545%

Q: Which cytotoxicity at 10 µM does the source give for `CCCN1C[C@@H]2CC[C@H]1CN(Cc1ccc(Cn3cccn3)cc1)C2` here?
A: -4.87%
